Screening data as filed in PubChem BioAssay.
M5 antag: CHRM5 antagonism in calcium assay; P08912; CHO-hM5 cells, Fluo-8 calcium fluorescence, ACh EC80; inhibition, % at 3 µM; 360,000 compounds, 0.59% hits;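 active = inhibition above a per-plate cutoff, the mean of that plate's test compounds plus 3 SD, cut at about 27% in these data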;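 also: 0% = acetylcholine EC80 with DMSO and 100% = DMSO without agonist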
M4 antag: antagonists of human muscarinic M4 receptor (CHRM4); AID 624125; inhibition, % at 3 µM; 360,000 compounds, 0.73% hits; CHO-hM4 cells, ACh EC80, Fluo-8 calcium fluorescence; P08173;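 active = inhibition above its plate's cutoff, the mean inhibition of sample wells plus 3 SD, cut at about 27% in these data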;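 also: 0% = acetylcholine EC80 with DMSO and 100% = DMSO without agonist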
Target sequence (P08173 whole entry, looked up): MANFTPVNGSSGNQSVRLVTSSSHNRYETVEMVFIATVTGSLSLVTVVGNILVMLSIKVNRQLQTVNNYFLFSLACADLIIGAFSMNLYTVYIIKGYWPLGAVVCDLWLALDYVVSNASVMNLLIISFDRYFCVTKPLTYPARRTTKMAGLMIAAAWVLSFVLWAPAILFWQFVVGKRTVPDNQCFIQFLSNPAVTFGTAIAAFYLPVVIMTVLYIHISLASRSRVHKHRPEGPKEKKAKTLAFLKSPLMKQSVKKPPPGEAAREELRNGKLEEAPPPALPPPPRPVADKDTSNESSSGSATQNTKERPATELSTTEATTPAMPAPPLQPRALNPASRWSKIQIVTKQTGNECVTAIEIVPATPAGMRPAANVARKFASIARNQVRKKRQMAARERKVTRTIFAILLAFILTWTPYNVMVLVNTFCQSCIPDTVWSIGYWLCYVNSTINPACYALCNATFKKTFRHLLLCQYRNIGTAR
CHRM4 PAM: positive allosteric modulators of human muscarinic M4 receptor; CHO-K1 hM4/Gqi5, Fluo-8 calcium fluorescence, ACh EC20; 0% = ACh EC20, 100% = maximal ACh; activation, % at 3 µM; 360,000 compounds, 0.4% hits;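 active = activation above its plate's cutoff, the mean activation of sample wells plus 3 SD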
M5 ag: CHRM5 agonism in calcium assay; P08912; CHO-K1 hM5 cells, Fluo-8 calcium fluorescence; 0% DMSO wells, 100% maximal acetylcholine response; activation, % at 3 µM; 360,000 compounds, 0.19% hits; AID 624037;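 active = activation above the run's mean over test compounds plus 3 SD, cut at about 23% in these data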;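 also: signal is peak over basal fluorescence ratio across the kinetic read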
CHRM4 agonist: CHRM4 agonism in calcium assay; AID 624127; P08173; CHO-K1 hM4/Gqi5, Fluo-8 calcium fluorescence; vehicle 0%, full acetylcholine response 100%; 360,000 compounds, 0.14% hits; activation, % at 3 µM;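 active = activation above the run mean over all test wells plus 3 SD, cut at about 32% in these data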;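 also: peak over basal fluorescence ratio per well then scaled between controls; 0% = DMSO wells and 100% = acetylcholine at EC100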
M5 PAM: CHRM5 positive allosteric modulation. CHO-K1 hM5, Fluo-8 calcium, ACh EC20 PAM; 0% = ACh EC20, 100% = ACh EC100. activation, % at 3 µM. 360,000 compounds, 0.3% hits. AID 624038;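 active = activation above the run cutoff, the mean activation of all test compounds plus 3 SD, cut at about 18% in these data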
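Probe or stimulus: acetylcholine, EC20 level; Assay system: human M5 receptor in CHO-K1 cells; Schedule: compound preincubation 140 s before EC20 acetylcholine addition; Technique: intracellular calcium via Fluo-8 fluorescence; Dosing: single-point, 3 µM nominal; Read-out basis: percent activation from peak-over-basal fluorescence ratio, scaled EC20-to-EC100 acetylcholine; Repeats: one well per compound, no replicates.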
The depositor's hits bear a star; ! = not confirmed by another sample. Most compounds without a hit are left out; they make up all but 1.8% or so of the library.

SMILES | M5 antag | M4 antag | CHRM4 PAM | M5 ag | CHRM4 agonist | M5 PAM
CNC(=O)CC1C(=O)N(C)C(=S)N1NC(=O)c1ccccc1 (stereo not drawn) | 9 | 1 | -5 | 5 | 3 | 1
Cn1c(Cc2ccccc2)nnc1SCc1nc2ccccc2c(=O)[nH]1 | -9 | -9 | 5 | 0 | 2 | 7
COc1ccc(CN2C(=O)C(CC(=O)NC3CCCCC3)CC(C(=O)N(C(C)C)C(C)C)=C2C)cc1 (stereo not drawn) | 6 | -24 | 7 | -1 | 1 | 1
O=C(NNC1CC(=O)N(c2ccc(Br)cc2)C1=O)c1cccs1 (stereo not drawn) | -6 | 30* | 16 | 3 | 2 | 4
CC(=O)Nc1ccc(NC(=O)C(C)OC(=O)CNC(=O)c2cccs2)cc1 (stereo not drawn) | 97* | -2 | 7 | -8 | 0 | -32
O=C1CCCN1CCCNc1nc2c(S(=O)(=O)c3ccccc3)nnn2c2ccc(Cl)cc12 | 4 | -5 | 6 | -3 | -2 | 2
COc1ccc(/C=C/C(=O)Nc2cc(F)ccc2C)cc1S(=O)(=O)N1CCOCC1 | 7 | -12 | -7 | -2 | 4 | 1
O=C(CN(C(=O)c1csnn1)c1ccc2c(c1)OCCO2)NCc1ccc(F)cc1 | 19 | 11 | -5 | -1 | 0 | -3
COc1cc2c(C#Cc3cccnc3)c(-c3ccsc3)oc(=O)c2cc1OC | 7 | -10 | 6 | 1 | 1 | -5
C1=CC2CC1CC2CN1CCN(c2ccccc2)CC1 (stereo not drawn) | 6 | 21 | -16 | -12 | 2 | -5
CS(=O)(=O)Nc1ccc(C(=O)N2CCCCC2)cc1 | -4 | -3 | 23* | 0 | 3 | -8
O=[N+]([O-])c1ccc(N2CCN(C(=S)Nc3ccc(F)cc3F)CC2)cc1 | 34* | 12 | -16 | 7 | 15 | -23
COc1ccc(-c2nn(-c3ccccc3)cc2C(=O)NC(=S)Nc2cc(Cl)ccc2Cl)cc1 | -16 | -1 | 27 | 5 | 2 | 22*
Cc1cc(NCC(=O)Nc2ccc(C)c(S(=O)(=O)N3CCOCC3)c2)ccc1Br | 10 | 9 | -9 | 5 | 24 | -11
CCCCCCCCN1C(=O)[C@H](CC(=O)NCc2cccc(C(F)(F)F)c2)C[C@@]2(C(=O)OCC)CCCC=C12 | 2 | -8 | 0 | -2 | -1 | -4
CCNC(=O)c1ccc(CSc2nc3ccccc3s2)cc1 | 34* | -3 | -8 | -1 | 16 | -12
O=C(CCl)N1N=C(c2ccco2)CC1c1ccco1 (stereo not drawn) | 11 | -7 | 2 | 3 | 1 | 28*
O=C(COC(=O)Cc1cccc(C(F)(F)F)c1)NCc1ccco1 | 3 | -19 | 32* | 4 | 0 | -3
CN(C)c1ccc(/C=C(\C#N)C(=O)c2ccccc2)cc1 | 40* | 37* | -23 | 63* | 70* | -21
Cc1ccc(S(=O)(=O)N2CCCC2)cc1C(=O)NC1CCCCC1 | -2 | -1 | -1 | -3 | 1 | 5
O=[N+]([O-])c1ccc(/C=C/C2=NN(c3ccccc3)C(c3ccco3)C2)cc1 (stereo not drawn) | 42* | 16 | -9 | 43* | 15 | -13
CCCCCCCCCC[N+](C)(C)CC/C=C1/c2ccccc2Sc2ccc(Cl)cc21 | 60* | 41* | -20 | -8 | -1 | -19
c1ccn2cc(C34CC5CC(CC(C5)C3)C4)nc2c1 | 10 | 60* | -27 | -18 | 2 | -19
O=C(NNc1ccccc1)Nc1cc(Cl)ccc1Cl | 8 | -6 | -1 | 0 | 8 | 19*
CCC(C)Sc1cc(-c2nc3ccccn3c2NC2CCCCC2)ccc1OC (stereo not drawn) | 14 | 55*! | -9 | -5 | 5 | -19
O=C(CN1CCN(CCOCCO)CC1)N1c2ccccc2Sc2ccc(Cl)cc21 | 2 | 34* | -16 | -14 | 1 | -33
CN(C(=O)CO/N=C/c1ccc(OC(F)F)cc1)C1CCS(=O)(=O)C1 (stereo not drawn) | -6 | -2 | 1 | 4 | 1 | 19*
